Experimental data from different studies.
Each line is one published result; the experiments were not run side by side.
Target: Cyclin-dependent kinase-like 2 (CDKL2, Homo sapiens, UniProt Q92772)
Sequence (Q92772 1-493, as in one of the studies): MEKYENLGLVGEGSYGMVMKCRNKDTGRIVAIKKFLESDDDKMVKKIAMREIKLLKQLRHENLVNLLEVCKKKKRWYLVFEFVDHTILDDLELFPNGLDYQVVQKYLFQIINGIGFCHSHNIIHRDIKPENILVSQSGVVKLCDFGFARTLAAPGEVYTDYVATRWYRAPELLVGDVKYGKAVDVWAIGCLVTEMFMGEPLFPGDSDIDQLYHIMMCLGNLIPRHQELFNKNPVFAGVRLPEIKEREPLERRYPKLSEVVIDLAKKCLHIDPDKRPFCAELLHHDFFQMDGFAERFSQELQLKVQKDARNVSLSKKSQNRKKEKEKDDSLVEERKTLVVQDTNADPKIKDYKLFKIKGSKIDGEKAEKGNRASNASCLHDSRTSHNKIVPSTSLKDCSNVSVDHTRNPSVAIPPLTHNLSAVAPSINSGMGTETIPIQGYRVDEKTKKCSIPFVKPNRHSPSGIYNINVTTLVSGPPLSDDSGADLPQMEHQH

SMILES | assay | conditions | remaining binding
c1cnn2ncc(-c3ccnc(N4CCC45COC5)n3)c2c1 | binding | 1 µM | 91%
Cc1cnc(Nc2ccc(C(=O)N3CCC(N4CCCC4)CC3)cc2)nc1-c1cc2ccccc2s1 | binding, competition with immobilised ligand | 1 µM | 12%
CO[C@@H](C)c1c(Nc2ccc([C@@H](N(C)C(=O)C3CCS(=O)(=O)CC3)C(F)(F)F)cc2)cnc2cc(Cl)nn12 | cell-free assay, competition with immobilised ligand | 1 µM | 88%
Cc1cnn2ncc(-c3ccnc(N(C)C)n3)c2c1 | binding | 1 µM | 100%
O=C(Nc1cccnn1)N1CC(C/C=C/c2cncc(Oc3ccc(C(F)(F)F)cn3)n2)C1 | cell-free assay, competition with immobilised ligand | 1 µM | 100%
C[C@@H]1CCN(c2nccc(-c3cnn4ncccc34)n2)C1 | binding | 1 µM | 99%
COc1ncc2cc3ccccc3nc2c1C#N | binding, competition with immobilised ligand | 5 µM | 90%
CNC(=O)[C@@H]1CC[C@@H](n2c(-c3ccc4cnccc4c3)nc3ccc(C(=O)NCc4cccc(C(N)=O)c4)cc32)C1 | binding, competition with immobilised ligand | 1 µM | 100%
O=C(c1ccc(Nc2ncc(Cl)c(-c3cc4ccccc4s3)n2)cc1)N1CCC(N2CCCC2)CC1 | binding, competition with immobilised ligand | 1 µM | 2.4%
c1cncc(-c2cccc(Nc3nccc(NC4CCCCC4)n3)c2)c1 | binding, competition with immobilised ligand | 10 µM | 64%
CC1CCCN1c1nccc(-c2cnn3ncccc23)n1 (stereo not shown) | binding | 1 µM | 100%
O=C(NCC1CCOCC1)c1n[nH]cc1NC(=O)c1c(F)cccc1F | binding, competition with immobilised ligand | 1 µM | 93%
N#Cc1ccc(Nc2ccc3[nH]c(=O)[nH]c3c2)c(Cl)c1 | binding, competition with immobilised ligand | 1 µM | 100%
FC(F)(F)Oc1cccc(-c2cnc3ccc(-c4ccncc4)nn23)c1 | cell-free assay, competition with immobilised ligand | 5 µM | 67%
C=CC(=O)N1CCC(C(=O)NCC(=O)N2CCN(c3nc(-c4cnc(N)nc4C(F)F)nc(N4CCOCC4)n3)CC2)CC1 | binding, competition with immobilised ligand | 1 µM | 100%
CN(C)C(=O)Cn1cc(-c2nc(C3(c4ccc(-c5cnc(N)nc5)cc4)CC3)no2)cn1 | cell-free assay, competition with immobilised ligand | 1 µM | 100%
O=C(NCCCN1CCOCC1)c1ccc(Nc2nccc(-c3cc4ccccc4s3)n2)cc1 | binding, competition with immobilised ligand | 1 µM | 7.3%
CC(=O)N1CCC(c2ccc(C(=O)NC3=NCCN3)cc2C(F)(F)F)CC1 | cell-free assay, competition with immobilised ligand | 1 µM | 100%
F[C@@H]1CCN(c2nccc(-c3cnn4ncccc34)n2)C1 | binding | 1 µM | 100%
COc1cnc(Nc2cccc(S(N)(=O)=O)c2)nc1N1CCN(c2ccccc2)C(=O)C1 | binding, competition with immobilised ligand | 1 µM | 98%
N[C@@H]1CCN(c2nccc(-c3cnn4ncccc34)n2)C1 | binding | 1 µM | 100%
O=C1CCc2cc(Nc3cc(OC4CCOCC4)c([N+](=O)[O-])cc3Cl)ccc2N1 | cell-free assay, competition with immobilised ligand | 1 µM | 92%
